Published values pooled from the literature.
Each line is one published result; the experiments were not run side by side.
HTR7: 5-hydroxytryptamine receptor 7 (HTR7, Homo sapiens, UniProt P34969)
PKM: Pyruvate kinase PKM (PKM, Homo sapiens, UniProt P14618)
HTR6: 5-hydroxytryptamine receptor 6 (HTR6, Homo sapiens, UniProt P50406)
OR5K1 A2T/T15M/Y193C: OR5K1 (Homo sapiens, UniProt Q8NHB7, A2T/T15M/Y193C)
CDK2: Cyclin-dependent kinase 2 (CDK2, Homo sapiens, UniProt P24941)
STAT3: Signal transducer and activator of transcription 3 (STAT3, Homo sapiens, UniProt P40763)

Cc1cc2nc3c(=O)[nH]c(=O)nc-3n(C[C@H](O)[C@H](O)[C@H](O)COP(=O)(O)OP(=O)(O)OC[C@H]3O[C@@H](n4cnc5c(N)ncnc54)[C@H](O)[C@@H]3O)c2cc1C  Kd (Nucleolysin TIAR (Homo sapiens, UniProt Q01085); binding; lysate): 0.011 µM
CN1CCN(C2=Nc3ccccc3Oc3ccc(Cl)cc32)CC1  Ki (HTR7; ligand displacement, radioligand; cell membranes): 0.258 µM
Cc1ccc(NS(=O)(=O)c2cc3c(cc2NC(C)CO)NC(=O)CC3)cc1C (stereo not shown)  AC50 (PKM; enzyme activity, activator): 0.23 µM
CN1C[C@H](CNC(=O)OCc2ccccc2)C[C@@H]2c3cccc4c3c(cn4C)C[C@H]21  Ki (HTR7; ligand displacement, radioligand; cell membranes): 0.016 µM
C[C@@H](CO)Nc1cc2c(cc1S(=O)(=O)Nc1ccc(F)c(Cl)c1)CCC(=O)N2  AC50 (PKM; enzyme activity, activator): 0.13 µM
Nc1nc2c(ncn2[C@@H]2O[C@H](COP(=O)(O)OP(=O)(O)O)[C@@H](OP(=O)(O)OP(=O)(O)O)[C@H]2O)c(=O)[nH]1  Kd (icd (Escherichia coli, UniProt P08200); binding, ITC): 132 µM
Cc1ccc(NS(=O)(=O)c2cc3c(cc2-c2ccccc2)NC(=O)CO3)cc1C  AC50 (PKM; enzyme activity, activator): > 20 µM
CC(C)c1nc2cc(OCCCCN3CCN(c4cccc5c4OCCO5)CC3)ccc2s1  Ki (HTR6; cell-free assay, radioligand): 2.3 µM
Cc1cc(NS(=O)(=O)c2ccc3c(c2)CCC(=O)N3)ccc1Cl  AC50 (PKM; enzyme activity, activator): 0.56 µM
CCCCN1CCC(COC(=O)c2ccc(N)c(OCF)c2)CC1  Ki (HTR6; cell-free assay, radioligand): > 10 µM
Cc1cnc(C)c(C)n1  EC50 (OR5K1 A2T/T15M/Y193C; cAMP, agonist): 419 µM
Cc1cnc(-c2ccc(-c3ccc(NC(=O)Nc4c(F)cc(F)cc4F)cc3F)c3c2C(=O)NC3)[nH]1  Kd (Vascular endothelial growth factor receptor 3 (FLT4, Homo sapiens, UniProt P35916); binding, competition with immobilised ligand): 0.016 µM
CC(=O)N[C@H](C(=O)N[C@@H](CC(N)=O)C(=O)N[C@@H](CCCCN)C(=O)N[C@@H](C)C(=O)N[C@@H](CC(C)C)C(=O)N1CCC[C@H]1C(=O)N[C@@H](C)C(=O)N[C@@H](CC(C)C)C(=O)N1CCC[C@H]1C(=O)N[C@H](C(=O)N[C@@H](C)C(N)=O)C(C)C)C(C)C  Kd (Tyrosine-protein kinase Fyn, SH3 (FYN, Homo sapiens, UniProt P06241); binding, ITC; pH 7): 70 µM
CC(C)[C@@H](CC[C@@H](C)[C@H]1CC[C@H]2[C@@H]3[C@H](O)C[C@H]4C[C@@H](NCCCNCCCCNCCCN)CC[C@]4(C)[C@H]3CC[C@]12C)OS(=O)(=O)O  Ki (Receptor-type tyrosine-protein phosphatase R (PTPRR, Homo sapiens, UniProt Q15256); enzyme activity, inhibitor): 25 µM
CC[C@H](NC(=O)[C@H](CS(=O)(=O)CC1CC1)N[C@@H](c1ccc(F)cc1)C(F)(F)F)C(=O)C(=O)NC1CC1  Ki (Cathepsin B (CTSB, Homo sapiens, UniProt P07858); enzyme activity, inhibitor, fluorescence; with preincubation): 0.00033 µM
CC1=C(/C=C/C2=CCC[C@@]3(C)[C@H]2CC[C@@H]3[C@@](C)(O)CCCC(C)C)C[C@@H](O)CC1  EC50 (Oxysterols receptor LXR-beta (NR1H2, Homo sapiens, UniProt P55055); coactivator recruitment, agonist, TR-FRET): 0.01 to 0.1 µM
COc1cnccn1  EC50 (OR5K1 (Homo sapiens, UniProt Q8NHB7); cAMP, agonist): > 1500 µM
Cc1ccc(NS(=O)(=O)c2cc3c(cc2N[C@@H](C)CO)CCC(=O)N3)cc1Cl  AC50 (PKM; enzyme activity, activator): 6.1 µM
O=C(Nc1cc(C2CCCCC2)[nH]n1)c1ccc(Br)cc1  Kd (CDK2; binding): > 100 µM
O=C1CCc2cc(S(=O)(=O)Nc3ccc4c(c3)OCCO4)ccc2N1  AC50 (PKM; enzyme activity, activator): 11.1 µM
Cc1ccc2cccc(N3CCN(CCCCOc4ccc5sc(C(C)C)nc5c4)CC3)c2n1  Ki (HTR6; cell-free assay, radioligand): 2.2 µM
CN(CC(=O)N(Cc1cc(C(C)(C)C)cc(C(C)(C)C)c1)c1ccc(C(=O)O)c(O)c1)S(=O)(=O)c1c(F)c(F)c(F)c(F)c1F  Ki (STAT3; ligand displacement, FP): 37.5 µM
Cc1ccc(NS(=O)(=O)c2cc3c(cc2/C=C/c2ccccc2)NC(=O)CO3)cc1C  AC50 (PKM; enzyme activity, activator): > 20 µM
Cc1cc(C)c(S(=O)(=O)N(C)CC(=O)N(Cc2ccc3ccccc3c2)c2ccc(C(=O)O)c(O)c2)c(C)c1  Ki (STAT3; ligand displacement, FP): 27.7 µM
CCc1nccnc1OC  EC50 (OR5K1 A2T/T15M/Y193C; cAMP, agonist): 578 µM
O=C1c2ccccc2CCN1CCCCN1CCN(c2cccc(Cl)c2Cl)CC1  Ki (HTR6; ligand displacement, radioligand): 0.544 µM
Cc1ccc(NS(=O)(=O)c2cc3c(cc2N2CCC(N(C)C)C2)NC(=O)CC3)cc1C (stereo not shown)  AC50 (PKM; enzyme activity, activator): > 20 µM
CCc1ncc(C)nc1CC  EC50 (OR5K1 A2T/T15M/Y193C; cAMP, agonist): 102 µM
CC(=O)N=S(=O)(O)c1ccc(N/C=C2\C(=O)Nc3ccc4ncsc4c32)cc1  Kd (CDK2; binding): 0.526 µM
CN(C)CCSc1nc2ccccc2cc1-c1ccccc1  Ki (HTR7; ligand displacement, radioligand; cell membranes): 0.393 µM
c1cnc2cc3c(cc2n1)[C@@H]1CNC[C@H]3C1  Ki (Neuronal acetylcholine receptor subunit alpha-4/beta-2 (Mus musculus, UniProt O70174+Q9ERK7); ligand displacement, radioligand; cell membranes): 0.00299 µM
